Assay results of several laboratories.
Compare with care: the assays were run in different laboratories.
Target: Phosphatidylinositol 4,5-bisphosphate 3-kinase catalytic subunit gamma isoform (PIK3CG, Homo sapiens, UniProt P48736)

Structure (SMILES)	test	setting	remaining binding
C[C@@]1(Cc2ccc(C#N)cc2)C(=O)N(c2cc(Cl)cc(Cl)c2)c2ncc(C(=O)NC3(c4nc(C5CCC5)no4)CC3)n21	cell-free assay, competition with immobilised ligand	1 µM	95%
O=C(c1ccc(Nc2ncc(Cl)c(-c3ccc(Cl)s3)n2)cc1)N1CCC(N2CCCC2)CC1	binding, competition with immobilised ligand	1 µM	90%
Cc1cnn2ncc(-c3ccnc(N(C)C)n3)c2c1	binding	1 µM	47%
O=C(NCC1CCOCC1)c1n[nH]cc1NC(=O)c1c(F)cccc1F	binding, competition with immobilised ligand	1 µM	100%
CN(c1nccc(-c2cnn3ncccc23)n1)C1CC1	binding	1 µM	100%
C[C@@H](c1cccc(C#N)c1)n1cc(Cl)cc(C(N)=O)c1=N	cell-free assay, competition with immobilised ligand	1 µM	100%
CC(C)(C)c1ccc(-c2nc(CBr)nn2-c2cccc(O)c2)cc1	cell-free assay, competition with immobilised ligand	10 µM	94%
CCN1CCN(Cc2ccc(C(=O)Nc3ccc(C)c(Oc4ccc5c(c4)CC(=O)N5)c3)cc2C(F)(F)F)CC1	binding, competition with immobilised ligand	1 µM	93%
COCCOc1nc(-c2ccc(Cl)nc2)nc2c1CN(C(=O)c1ncn3ccccc13)CC2	cell-free assay, competition with immobilised ligand	0.1 µM	100%
N[C@@H]1CCN(c2nccc(-c3cnn4ncccc34)n2)C1	binding	1 µM	100%
CNC(=O)[C@@H]1CC[C@@H](n2c(-c3ccc4cnccc4c3)nc3ccc(C(=O)NCc4cccc(C(N)=O)c4)cc32)C1	binding, competition with immobilised ligand	1 µM	100%
CN(CCCC(F)(F)F)c1nccc(-c2cnn3ncccc23)n1	binding	1 µM	100%
CCCOc1ccc([C@H]2[C@H](C(=O)O)[C@@H](c3ccc4c(c3)OCO4)CN2CC(=O)Nc2c(CC)cccc2CC)cc1	cell-free assay, competition with immobilised ligand	1 µM	68%
C[C@@H]1CCN(c2nccc(-c3cnn4ncccc34)n2)C1	binding	1 µM	58%
CN1CCN(c2cnc3c(C4CCN(C(=O)c5ccc(OC(F)(F)F)cc5N)CC4)ncnc3c2)CC1	cell-free assay, competition with immobilised ligand	1 µM	95%
O=C(c1ccc(Nc2nccc(-c3cc4ccccc4s3)n2)cc1)N1CCC(N2CCCC2)CC1	binding, competition with immobilised ligand	1 µM	27%
CN(C)c1nccc(-c2cnc3ncccn23)n1	binding	1 µM	39%
CC(C)CC(=O)N1CCc2nc(-c3ccc(Br)cc3)nc(N(C)Cc3ccccc3)c2C1	cell-free assay, competition with immobilised ligand	0.1 µM	100%
COc1cnc(Nc2cccc(S(N)(=O)=O)c2)nc1N1CCN(c2ccccc2)C(=O)C1	binding, competition with immobilised ligand	1 µM	34%
O=C(NCCCN1CCOCC1)c1ccc(Nc2ncc(Cl)c(-c3ccc(Cl)s3)n2)cc1	binding, competition with immobilised ligand	1 µM	100%
FC(F)(F)c1ccc2c(c1)nc(-c1cccnc1)n2C1CC1	cell-free assay, competition with immobilised ligand	1 µM	92%
CN(C)c1ncc(F)c(-c2cnn3ncccc23)n1	binding	1 µM	90%
C[C@@H](c1ccc(-n2cnc3c(N)ncnc32)cc1)N1CCc2nn(C)c(Cc3ccccc3)c2C1=O	binding, competition with immobilised ligand	0.1 µM	85%
